Laboratory results reported in ChEMBL document CHEMBL1772938, “Optimization of 3-(phenylthio)quinolinium compounds against opportunistic fungal pathogens” (Eur J Med Chem, 2011).
Converted amounts (≈) assume the structure as drawn.

How the values were obtained:
Pichia kudriavzevii [1] = test: Antimicrobial activity against Candida krusei ATCC 6258 by alamar blue assay; type: functional, organism-based
Candida albicans [2] = test: Antimicrobial activity against Candida albicans ATCC 90028 by alamar blue assay; type: functional, organism-based
[3] = Cytotoxicity against african green monkey Vero cells after 48 hrs by neutral red assay; type: cell-based; details: chlorocebus sabaeus, read-out: TC50
How it was run: (§1)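 VERO kidney cells were seeded at 25,000 cells/well and incubated 24 h. Samples were added up to 10 μg/mL and incubated a further 48 h. Viable cells were counted by neutral red uptake. IC50 came from growth-inhibition dose curves. Doxorubicin was the positive control and DMSO the vehicle control.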

Candida albicans [4] = test: Antimicrobial activity against Candida albicans ATCC 90028 by CLSI method; type: functional
How it was run: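 C. albicans inoculum was made to the 0.5 McFarland standard in Sabouraud dextrose broth or RPMI 1640. Samples came from DMSO stocks serially diluted in saline, in duplicate, starting at a final 20 μg/mL. Plates were read at OD 630 nm before and after incubation. IC50 came from the % growth versus concentration plot; MIC was the lowest concentration with no visible growth. Included: growth, solvent and blank controls, plus amphotericin B.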

Cryptococcus neoformans [5] = test: Antimicrobial activity against Cryptococcus neoformans ATCC 90113 by CLSI method; type: functional
How it was run: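 C. neoformans in Sabouraud dextrose broth, inoculum per the 0.5 McFarland standard. Saline serial dilutions of DMSO samples were tested in duplicate, with a final top concentration of 20 μg/mL. OD 630 nm was read before and after incubation. IC50 was derived from % growth versus concentration. MIC was judged visually as the lowest concentration with no detectable growth. Amphotericin B served as the drug control.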

Cryptococcus neoformans [6] = test: Antimicrobial activity against Cryptococcus neoformans ATCC 90113 by alamar blue assay; type: functional, organism-based
Aspergillus fumigatus [7] = test: Antimicrobial activity against Aspergillus fumigatus ATCC 90906 by alamar blue assay; type: functional, organism-based
How it was run: (§2)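 Modified CLSI broth microdilution. DMSO stocks were serially diluted in saline and run in duplicate. Inoculum was set by the 0.5 McFarland standard in YM broth for MIC, or in RPMI-1640 + 5% Alamar Blue for IC50. The top final concentration was 20 μg/mL. Fluorescence (544ex/590em) was read before and after incubation. IC50 was taken from % growth versus concentration; MIC was read visually as no blue-to-pink change.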

Nakaseomyces glabratus [8] = test: Antimicrobial activity against Candida glabrata ATCC 90030 by alamar blue assay; type: functional, organism-based
Pichia kudriavzevii [9] = test: Antimicrobial activity against Candida krusei ATCC 6258 by CLSI method; type: functional
How it was run: (§3)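 Modified CLSI microdilution. DMSO samples were serially diluted in saline and tested in duplicate against inoculum adjusted by the 0.5 McFarland standard. The final test range started at 20 μg/mL. Plates were read before and after incubation. IC50 came from % growth versus concentration; MIC was the lowest concentration without visible growth. Growth, solvent, blank and amphotericin B controls were on each plate.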

Nakaseomyces glabratus [10] = test: Antimicrobial activity against Candida glabrata ATCC 90030 by CLSI method; type: functional; how it was run: as §3
Aspergillus fumigatus [11] = test: Antimicrobial activity against Aspergillus fumigatus ATCC 90906 by CLSI method; type: functional; how it was run: as §2
[12] = Selectivity index, ratio of TC50 for african green monkey Vero cells to IC50 for Cryptococcus neoformans ATCC 90113; type: toxicity, cell-based; details: read-out: Selectivity Index
Vero = test: Cytotoxicity against african green monkey Vero cells at 10 ug/ml after 48 hrs by neutral red assay; type: cell-based; details: chlorocebus sabaeus; how it was run: as §1

Row | SMILES | IC50 (Pichia kudriavzevii [1]) [µg/mL] | IC50 (Candida albicans [2]) [µg/mL] | CC50 at 48 h [3] [µg/mL] | MFC (Candida albicans [4]) [µg/mL] | MIC (Candida albicans [4]) [µg/mL] | MFC (Cryptococcus neoformans [5]) [µg/mL] | MIC (Cryptococcus neoformans [5]) [µg/mL] | IC50 (Cryptococcus neoformans [6]) [µg/mL] | IC50 (Aspergillus fumigatus [7]) [µg/mL] | IC50 (Nakaseomyces glabratus [8]) [µg/mL] | MFC (Pichia kudriavzevii [9]) [µg/mL] | MIC (Pichia kudriavzevii [9]) [µg/mL] | MFC (Nakaseomyces glabratus [10]) [µg/mL] | MIC (Nakaseomyces glabratus [10]) [µg/mL] | MFC (Aspergillus fumigatus [11]) [µg/mL] | MIC (Aspergillus fumigatus [11]) [µg/mL] | selectivity ratio [12] | Activity (Vero)
1 | Cc1ccc(Sc2cc3ccccc3[n+](CCCCCC3CCCCC3)c2)cc1.[I-] | 0.5 | 1.3 | 2.8 | 5 | 2.5 | 1.3 | 0.3 | 0.2 | 2.7 | 5.5 | 1.3 | 0.6 | 10 | 10 | 5 | 5 | 14 | 
2 | Cc1ccccc1Sc1cc2ccccc2[n+](CCCCCC2CCCCC2)c1.[I-] | 0.6 | 1.7 | 4 | 10 | 5 | 1.3 | 0.6 | 0.3 | 4.8 | 13 | 1.3 | 1.3 | 20 | 20 | > 20 | 10 | 13 | 
3 | Fc1cccc(Sc2cc3ccccc3[n+](CCCCCC3CCCCC3)c2)c1.[I-] | 0.3 | 2.7 | 6.6 | 10 | 5 | 2.5 | 0.6 | 0.5 | 5.3 | 12 | 1.3 | 0.6 | 20 | 20 | 20 | 10 | 13 | 
4 | Cc1cccc(Sc2cc3ccccc3[n+](CCCCCC3CCCCC3)c2)c1.[I-] | 0.4 | 1.4 | 3.7 | 5 | 2.5 | 0.4 | 0.3 | 0.2 | 3.5 | 5.5 | 1.3 | 0.6 | 10 | 10 | 5 | 5 | 19 | 
5 | Brc1cccc(Sc2cc3ccccc3[n+](CCCCCc3ccccc3)c2)c1.[I-] |  | 10 | > 10 | > 20 | 20 | 10 | 5 | 2 | 2.5 |  |  |  |  |  | > 20 | 10 |  | 
6 | C[C@@H]1[C@H](O)[C@@H](C)/C=C/C=C/C=C/C=C/C=C/C=C/C=C/[C@H](O[C@@H]2O[C@H](C)[C@@H](O)[C@H](N)[C@@H]2O)C[C@@H]2O[C@](O)(C[C@@H](O)C[C@@H](O)[C@H](O)CC[C@@H](O)C[C@@H](O)CC(=O)O[C@H]1C)C[C@H](O)[C@H]2C(=O)O [AMPHOTERICIN B] | 0.9 (≈ 0.974 µM) |  | 6.5 (≈ 7.03 µM) | 1.3 (≈ 1.41 µM) | 1.3 (≈ 1.41 µM) | 5 (≈ 5.41 µM) | 1.3 (≈ 1.41 µM) |  |  | 0.6 (≈ 0.649 µM) | 2.5 (≈ 2.71 µM) | 2.5 (≈ 2.71 µM) | 2.5 (≈ 2.71 µM) | 1.3 (≈ 1.41 µM) | 5 (≈ 5.41 µM) | 1.3 (≈ 1.41 µM) | 14 | 
7 | Fc1ccc(Sc2cc3ccccc3[n+](CCCCCc3ccccc3)c2)cc1.[I-] |  | > 20 |  | > 20 | > 20 | > 20 | 20 | 15 | 9 |  |  |  |  |  | > 20 | 20 |  | Non-toxic
8 | FC(F)(F)c1ccc(Sc2cc3ccccc3[n+](CCCCCc3ccccc3)c2)cc1.[I-] |  | 11 | 10 | > 20 | 20 | 10 | 5 | 2.7 | 15 |  |  |  |  |  | > 20 | > 20 |  | 
9 | Oc1ccccc1Sc1cc2ccccc2[n+](CCCCCC2CCCCC2)c1.[I-] | 4.4 | 4.7 | 9.3 | 20 | 10 | 1.3 | 1.3 | 1 | 3.9 | 12 | 10 | 10 | > 20 | 20 | > 20 | 10 | 9.3 | 
10 | COc1ccccc1Sc1cc2ccccc2[n+](CCCCCc2ccccc2)c1.[I-] |  | > 20 | 4.3 | > 20 | > 20 | > 20 | > 20 | 15 | 8 |  |  |  |  |  | > 20 | > 20 |  | 
11 | COc1cccc(Sc2cc3ccccc3[n+](CCCCCC3CCCCC3)c2)c1.[I-] | 0.6 | 2.7 | 4.5 | 10 | 5 | 2.5 | 0.6 | 0.4 | 5.5 | 16 | 1.3 | 1.3 | > 20 | 20 | 20 | 10 | 11 | 
12 | Brc1ccccc1Sc1cc2ccccc2[n+](CCCCCC2CCCCC2)c1.[I-] | 0.3 | 1.4 | 9.7 | 2.5 | 2.5 | 1.3 | 0.6 | 0.3 | 2 | 3.2 | 1.3 | 0.6 | 10 | 5 | 20 | 2.5 | 32 | 
13 | Cc1cccc(Sc2cc3ccccc3[n+](CCCCCc3ccccc3)c2)c1.[I-] |  | > 20 | 8.8 | > 20 | > 20 | 20 | 2.5 | 1.4 | 20 |  |  |  |  |  | > 20 | > 20 |  | 
14 | COc1cccc(Sc2cc3ccccc3[n+](CCCCCc3ccccc3)c2)c1.[I-] |  | > 20 | > 10 | > 20 | > 20 | > 20 | 20 | 10 | 3.5 |  |  |  |  |  | > 20 | 5 |  | 
15 | [I-].c1ccc(Sc2cc3ccccc3[n+](CCCCCC3CCCCC3)c2)cc1 |  |  | 4.6 | 10 | 5 | 2.5 | 1.3 |  |  | 15 | 2.5 | 1.3 | 20 | 20 | > 20 | 10 | 9.2 | 
16 | Cc1ccc(Sc2cc3ccccc3[n+](CCCCCc3ccccc3)c2)cc1.[I-] |  | > 20 | 4.2 | > 20 | > 20 | 5 | 2.5 | 1.2 | 16 |  |  |  |  |  | > 20 | > 20 |  | 
17 | COc1ccc(Sc2cc3ccccc3[n+](CCCCCc3ccccc3)c2)cc1.[I-] |  | > 20 | 10 | > 20 | > 20 | < 20 | 20 | 15 | 4.5 |  |  |  |  |  | > 20 | 20 |  | 
18 | N#Cc1ccccc1Sc1cc2ccccc2[n+](CCCCCC2CCCCC2)c1.[I-] | 0.7 | 3.3 | 10 | 10 | 10 | 10 | 1.3 | 1.1 | 5 | 12 | 5 | 2.5 | 20 | 20 | 20 | 19 | 9.1 | 
19 | [I-].c1ccc(CCCCC[n+]2cc(Sc3ccccc3)cc3ccccc32)cc1 |  |  |  | > 20 | 10 | > 20 | 5 |  |  |  |  |  |  |  | > 20 | 1.3 |  | 
20 | Brc1ccccc1Sc1cc2ccccc2[n+](CCCCCc2ccccc2)c1.[I-] |  | 10 | 10 | > 20 | 20 | 20 | 5 | 3 | 1 |  |  |  |  |  | > 20 | 2.5 |  | 
